Test results: ChEMBL document CHEMBL3272149, “Synthesis and antibacterial activity of some derivatives of tolypomycinone. Relationship between structure and activity in ansamycins” (J Med Chem, 1977)
In brackets after ≈: the same amount, converted by molar mass.

Key:
Assay type in all cases: functional
Staphylococcus aureus = test: Antibacterial activity against Staphylococcus aureus 209 P(FDA) assessed as inhibition of visible growth after 24 hrs by serial dilution method
Klebsiella pneumoniae = test: Antibacterial activity against Klebsiella pneumoniae Ottaviani assessed as inhibition of visible growth after 24 hrs by serial dilution method
Escherichia coli = test: Antibacterial activity against Escherichia coli MC/35 assessed as inhibition of visible growth after 24 hrs by serial dilution method; settings: MC/35, 24 h
[1] = tested on: Salmonella enterica subsp. enterica serovar Paratyphi B; test: Antibacterial activity against Salmonella paratyphi B 0248 K assessed as inhibition of visible growth after 24 hrs by serial dilution method
How it was run: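 Broth tube serial dilution in Brain Heart Infusion medium; inoculum 10^6 cells/mL; incubation 24 h at 35 °C; MIC taken as the lowest antibiotic concentration that prevented visible growth.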

Row | SMILES | MIC (Staphylococcus aureus) [µg/mL] | MIC (Klebsiella pneumoniae) [µg/mL] | MIC (Escherichia coli) [µg/mL] | MIC [1] [µg/mL]
1 | CO[C@H]1/C=C/O[C@@]2(C)Oc3c(C)c(O)c4c(c3C2=O)C(=O)C(NCC2CCCO2)=C(NC(=O)/C(C)=C\C(=O)[C@@H]2C[C@@H]2[C@H](O)[C@@H](C)[C@@H](O)[C@@H](C)[C@H](OC(C)=O)[C@@H]1C)C4=O (stereo not given in full) | 0.005 (≈ 0.00618 µM) | 25 (≈ 30.9 µM) | 6 (≈ 7.42 µM) | 12 (≈ 14.8 µM)
2 | CNC1=C2NC(=O)C(C)(NC)CC(=O)[C@@H]3C[C@@H]3[C@H](O)[C@@H](C)[C@@H](O)[C@@H](C)[C@H](OC(C)=O)[C@H](C)[C@@H](OC)/C=C/O[C@@]3(C)Oc4c(C)c(O)c(c(c4C3=O)C1=O)C2=O (stereo not given in full) | 0.005 (≈ 0.00649 µM) | > 100 | > 100 | 50 (≈ 64.9 µM)
3 | CO[C@H]1/C=C/O[C@@]2(C)Oc3c(C)c(O)c4c(c3C2=O)C(=O)C(NCCc2c[nH]cn2)=C(NC(=O)/C(C)=C\C(=O)[C@@H]2C[C@@H]2[C@H](O)[C@@H](C)[C@@H](O)[C@@H](C)[C@H](OC(C)=O)[C@@H]1C)C4=O | 0.05 (≈ 0.0611 µM) | 12 (≈ 14.7 µM) | 50 (≈ 61.1 µM) | 12 (≈ 14.7 µM)
4 | CO[C@H]1/C=C/O[C@@]2(C)Oc3c(C)c(O)c4c(c3C2=O)C(=O)C(NCc2ccccc2)=C(NC(=O)C(C)(NCc2ccccc2)CC(=O)[C@@H]2C[C@@H]2[C@H](O)[C@@H](C)[C@@H](O)[C@@H](C)[C@H](OC(C)=O)[C@@H]1C)C4=O (stereo not given in full) | 0.25 (≈ 0.271 µM) | – | – | –
5 | COC(CCNC1=C2NC(=O)/C(C)=C\C(=O)[C@@H]3C[C@@H]3[C@H](O)[C@@H](C)[C@@H](O)[C@@H](C)[C@H](OC(C)=O)[C@H](C)[C@@H](OC)/C=C/O[C@@]3(C)Oc4c(C)c(O)c(c(c4C3=O)C1=O)C2=O)OC | 0.005 (≈ 0.00605 µM) | 50 (≈ 60.5 µM) | 25 (≈ 30.2 µM) | 25 (≈ 30.2 µM)
6 | CO[C@H]1/C=C/O[C@@]2(C)Oc3c(C)c(O)c4c(c3C2=O)C(=O)C(NCCNc2ccc([N+](=O)[O-])cn2)=C(NC(=O)/C(C)=C\C(=O)[C@@H]2C[C@@H]2[C@H](O)[C@@H](C)[C@@H](O)[C@@H](C)[C@H](OC(C)=O)[C@@H]1C)C4=O | < 0.025 | > 50 | > 50 | > 50
7 | CO[C@H]1/C=C/O[C@@]2(C)Oc3c(C)c(O)c4c(c3C2=O)C(=O)C(NCc2cccnc2)=C(NC(=O)/C(C)=C\C(=O)[C@@H]2C[C@@H]2[C@H](O)[C@@H](C)[C@@H](O)[C@@H](C)[C@H](OC(C)=O)[C@@H]1C)C4=O | < 0.005 | 25 (≈ 30.6 µM) | 6 (≈ 7.35 µM) | 12 (≈ 14.7 µM)
8 | CO[C@H]1/C=C/O[C@@]2(C)Oc3c(C)c(O)c4c(c3C2=O)C(=O)C(NCCCN2CCN(C)CC2)=C(NC(=O)/C(C)=C\C(=O)[C@@H]2C[C@@H]2[C@H](O)[C@@H](C)[C@@H](O)[C@@H](C)[C@H](OC(C)=O)[C@@H]1C)C4=O | 0.025 (≈ 0.0289 µM) | 25 (≈ 28.9 µM) | 12 (≈ 13.9 µM) | 3 (≈ 3.47 µM)
9 | CO[C@H]1/C=C/O[C@@]2(C)Oc3c(C)c(O)c4c(c3C2=O)C(=O)C(NCCN2CCN(C)CC2)=C(NC(=O)/C(C)=C\C(=O)[C@@H]2C[C@@H]2[C@H](O)[C@@H](C)[C@@H](O)[C@@H](C)[C@H](OC(C)=O)[C@@H]1C)C4=O | 0.025 (≈ 0.0294 µM) | 12 (≈ 14.1 µM) | 25 (≈ 29.4 µM) | 6 (≈ 7.05 µM)
10 | CO[C@H]1/C=C/O[C@@]2(C)Oc3c(C)c(O)c4c(c3C2=O)C(=O)C(NCc2ccccc2)=C(NC(=O)/C(C)=C\C(=O)[C@@H]2C[C@@H]2[C@H](O)[C@@H](C)[C@@H](O)[C@@H](C)[C@H](OC(C)=O)[C@@H]1C)C4=O | < 0.005 | – | – | –
11 | CO[C@H]1/C=C/O[C@@]2(C)Oc3c(C)c(O)c4c(O)c(cc(O)c4c3C2=O)NC(=O)/C(C)=C\C=C\[C@H](C)[C@H](O)[C@@H](C)[C@@H](O)[C@@H](C)[C@H](OC(C)=O)[C@@H]1C [RIFAMYCIN] | < 0.005 | 100 (≈ 143 µM) | 100 (≈ 143 µM) | 100 (≈ 143 µM)
12 | CNC1=C2NC(=O)/C(C)=C\C(=O)[C@@H]3C[C@@H]3[C@H](O)[C@@H](C)[C@@H](O)[C@@H](C)[C@H](OC(C)=O)[C@H](C)[C@@H](OC)/C=C/O[C@@]3(C)Oc4c(C)c(O)c(c(c4C3=O)C1=O)C2=O | 0.005 (≈ 0.00677 µM) | 25 (≈ 33.8 µM) | 50 (≈ 67.7 µM) | 12 (≈ 16.2 µM)
13 | CO[C@H]1/C=C/O[C@@]2(C)Oc3c(C)c(O)c4c(c3C2=O)C(=O)C(NCc2ccn(C)c2)=C(NC(=O)/C(C)=C\C(=O)[C@@H]2C[C@@H]2[C@H](O)[C@@H](C)[C@@H](O)[C@@H](C)[C@H](OC(C)=O)[C@@H]1C)C4=O | 0.005 (≈ 0.00611 µM) | 12 (≈ 14.7 µM) | 12 (≈ 14.7 µM) | 12 (≈ 14.7 µM)
14 | CO[C@H]1/C=C/O[C@@]2(C)Oc3c(C)c(O)c4c(c3C2=O)/C(=N/[C@@H]2CC[C@@H](O)O[C@H]2C)C=C(NC(=O)/C(C)=C\C(=O)[C@@H]2C[C@@H]2[C@H](O)[C@@H](C)[C@@H](O)[C@@H](C)[C@H](OC(C)=O)[C@@H]1C)C4=O | 0.025 (≈ 0.0304 µM) | 100 (≈ 122 µM) | > 100 | > 100
15 | CO[C@H]1/C=C/O[C@@]2(C)Oc3c(C)c(O)c4c(c3C2=O)C(=O)C(NCCc2ccc(O)cc2)=C(NC(=O)/C(C)=C\C(=O)[C@@H]2C[C@@H]2[C@H](O)[C@@H](C)[C@@H](O)[C@@H](C)[C@H](OC(C)=O)[C@@H]1C)C4=O | < 0.005 | > 100 | > 100 | > 50
16 | CO[C@H]1/C=C/O[C@@]2(C)Oc3c(C)c(O)c4c(c3C2=O)C(=O)C(NCCCO)=C(NC(=O)/C(C)=C\C(=O)[C@@H]2C[C@@H]2[C@H](O)[C@@H](C)[C@@H](O)[C@@H](C)[C@H](OC(C)=O)[C@@H]1C)C4=O | 0.025 (≈ 0.0319 µM) | 25 (≈ 31.9 µM) | 12 (≈ 15.3 µM) | 12 (≈ 15.3 µM)
17 | CO[C@H]1/C=C/O[C@@]2(C)Oc3c(C)c(O)c4c(c3C2=O)C(=O)C(NCCc2ccccn2)=C(NC(=O)/C(C)=C\C(=O)[C@@H]2C[C@@H]2[C@H](O)[C@@H](C)[C@@H](O)[C@@H](C)[C@H](OC(C)=O)[C@@H]1C)C4=O | < 0.005 | 25 (≈ 30.1 µM) | 6 (≈ 7.23 µM) | 12 (≈ 14.5 µM)
18 | CO[C@H]1/C=C/O[C@@]2(C)Oc3c(C)c(O)c4c(c3C2=O)C(=O)C(NCC2CCCN(C)C2)=C(NC(=O)/C(C)=C\C(=O)[C@@H]2C[C@@H]2[C@H](O)[C@@H](C)[C@@H](O)[C@@H](C)[C@H](OC(C)=O)[C@@H]1C)C4=O (stereo not given in full) | 0.025 (≈ 0.0299 µM) | 12 (≈ 14.4 µM) | 12 (≈ 14.4 µM) | 12 (≈ 14.4 µM)
19 | COc1cc(CNC2=C3NC(=O)/C(C)=C\C(=O)[C@@H]4C[C@@H]4[C@H](O)[C@@H](C)[C@@H](O)[C@@H](C)[C@H](OC(C)=O)[C@H](C)[C@@H](OC)/C=C/O[C@@]4(C)Oc5c(C)c(O)c(c(c5C4=O)C2=O)C3=O)ccc1O | < 0.005 | 100 (≈ 116 µM) | 100 (≈ 116 µM) | 100 (≈ 116 µM)
20 | CO[C@H]1/C=C/O[C@@]2(C)Oc3c(C)c(O)c4c(c3C2=O)C(=O)C(NCCCN2CCC(=O)C2)=C(NC(=O)/C(C)=C\C(=O)[C@@H]2C[C@@H]2[C@H](O)[C@@H](C)[C@@H](O)[C@@H](C)[C@H](OC(C)=O)[C@@H]1C)C4=O | 0.005 (≈ 0.00588 µM) | – | 50 (≈ 58.8 µM) | 25 (≈ 29.4 µM)
21 | CO[C@H]1/C=C/O[C@@]2(C)Oc3c(C)c(O)c4c(c3C2=O)C(=O)C(NCCN(C)C)=C(NC(=O)/C(C)=C\C(=O)[C@@H]2C[C@@H]2[C@H](O)[C@@H](C)[C@@H](O)[C@@H](C)[C@H](OC(C)=O)[C@@H]1C)C4=O | < 0.005 | 25 (≈ 31.4 µM) | 6 (≈ 7.54 µM) | 12 (≈ 15.1 µM)
22 | CO[C@H]1/C=C/O[C@@]2(C)Oc3c(C)c(O)c4c(c3C2=O)C(=O)C(NCc2ccsc2)=C(NC(=O)/C(C)=C\C(=O)[C@@H]2C[C@@H]2[C@H](O)[C@@H](C)[C@@H](O)[C@@H](C)[C@H](OC(C)=O)[C@@H]1C)C4=O | < 0.005 | 100 (≈ 122 µM) | 12 (≈ 14.6 µM) | 12 (≈ 14.6 µM)
23 | COC1/C=C/OC2(C)Oc3c(C)c(O)c4c(c3C2=O)C(=O)C=C(NC(=O)/C(C)=C\C(=O)C2CC2C(O)C(C)C(O)C(C)C(OC(C)=O)C1C)C4=O (stereo not given) [TOLYPOMYCINONE] | 0.5 (≈ 0.704 µM) | – | – | –
24 | CO[C@H]1/C=C/O[C@@]2(C)Oc3c(C)c(O)c4c(c3C2=O)C(=O)C(NC2CCCCC2)=C(NC(=O)/C(C)=C\C(=O)[C@@H]2C[C@@H]2[C@H](O)[C@@H](C)[C@@H](O)[C@@H](C)[C@H](OC(C)=O)[C@@H]1C)C4=O | 0.25 (≈ 0.31 µM) | – | – | –
25 | CO[C@H]1/C=C/O[C@@]2(C)Oc3c(C)c(O)c4c(c3C2=O)C(=O)C=C(NC(=O)C(C)CC(=O)[C@@H]2C[C@@H]2[C@H](O)[C@@H](C)[C@@H](O)[C@@H](C)[C@H](OC(C)=O)[C@@H]1C)C4=O (stereo not given in full) | 0.5 (≈ 0.702 µM) | – | – | –
26 | CNC1=C2NC(=O)C(C)CC(=O)[C@@H]3C[C@@H]3[C@H](O)[C@@H](C)[C@@H](O)[C@@H](C)[C@H](OC(C)=O)[C@H](C)[C@@H](OC)/C=C/O[C@@]3(C)Oc4c(C)c(O)c(c(c4C3=O)C1=O)C2=O (stereo not given in full) | 0.5 (≈ 0.675 µM) | – | – | –
